Reference: ChEMBL document CHEMBL4513216, “Probing the Open Global Health Chemical Diversity Library for Multistage-Active Starting Points for Next-Generation Antimalarials” (ACS Infect Dis, 2020)

Assay: Toxicity liver stage against HepG2, at 10uM
Assay type: cell-based
Parameters: test concentration 10 uM, cell line HepG2-A16-CD81EGFP
Conditions: human, HepG2-A16-CD81EGFP cells; read-out: INHIBITION
In short: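 Uninfected HepG2-A16-CD81EGFP cells, 3 × 10^3 per well, 1536-well, plated on prespotted compound at 10 μM final, parasite-free screening media added to match infected plates; puromycin 10 μM positive, DMSO 0.5% negative; run in parallel with 48 h PbLuc assay at 37 °C, 5% CO2; viability by CellTiter-Glo luminescence, normalized to controls.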

SMILES | cytotoxicity at 10 µM [%]
Cc1ccc(OCCC(=O)N2CCCC(n3nc(C)nc3C)C2)cc1 (stereo unspecified) | -2.15
Cc1ncc(CN2CCCN(Cc3noc(C4CC4)n3)CC2)s1 | -8.57
Fc1cnc(N2C[C@@H]3C[C@@H](c4nc(C5CC5)cs4)O[C@@H]3C2)nc1 | 22.8
Cc1ccc(NCc2cncc3c2CCN(C(=O)C2CC=CC2)C3)nn1 | -2.42
CC1CCN(S(=O)(=O)N2CCC(Oc3cnccn3)CC2)CC1 | -2.76
Cc1cc(CNC(=O)C2CC(=O)N(CCN(C)C)C2)cc(C)n1 (stereo unspecified) | 3.05
N#Cc1ccc(C(=O)N2CCc3c(COCC4CC4)cncc3C2)cc1 | -98.8
CN(C(=O)CN1CCC(c2cc3ccccc3[nH]2)CC1)C1CC1 | 1.95
CC(=O)Nc1cccc(-c2ccccc2CCN)c1 | -5.85
COCCCN1C(=O)CC[C@H]2CN(Cc3cc4ccccc4o3)CC[C@H]21 | 23.8
O=C(NCc1ccoc1)NC1CCCN(c2ncccn2)C1 (stereo unspecified) | -1.27
Cc1nc(C)n(CC2CN(CCc3ccccn3)CCO2)n1 (stereo unspecified) | 4.89
CCN1CCN(c2ccc(C(=O)NC(C)CCOC)cc2)CC1 (stereo unspecified) | 8.7
CC(C)NC(=O)CCNC(=O)c1cnc(Cc2ccc(F)cc2)s1 | 2.87
O=C(c1cc(F)ccc1F)C1CCN(C(=O)c2cccnc2O)CC1 | -3.99
Cn1cc(CN2CCCCC2c2ccc(-c3cnn(C)c3)nc2)cn1 (stereo unspecified) | 9.25
CCN1CCN(S(=O)(=O)c2ccc(Cc3cc(C)n[nH]c3=O)cc2)CC1 | -8.25
O=C(CS(=O)(=O)Cc1nnnn1C1CC1)NCC1CC1 | 16.6
c1cc(CN2CCO[C@H]3[C@H](OCC4CCCC4)CC[C@@H]32)ccn1 | 13.9
Cn1cccc1C(=O)N1CC[C@H]2[C@H](CO[C@H]2CNS(C)(=O)=O)C1 | -2.94
COc1ccc2nc(NC(=O)c3c(C(=O)O)cnn3C)sc2c1 | 7.19
CNC(=O)c1cc(S(=O)(=O)C(C)C)cs1 | 5.08
CCn1cc(C(=O)NC2CCN(S(C)(=O)=O)CC2)c2ccccc21 | 0.95

SMILES | cytotoxicity at 10 µM [%]
O=C(NC1CC1)C1CCc2nnc(-c3cccc(C(F)(F)F)c3)n21 (stereo unspecified) | 8.6
CCCN1CCC[C@]2(CCC(=O)N2Cc2ccncc2)[C@H]1CC | -1.16
CC1(C)CN(CC(=O)NCc2ccccc2F)C[C@]1(C)O | -1.84
Brc1cccc(C2(CNCc3cc[nH]c3)CCOCC2)c1 | 8.95
COc1cccc2c1OCC(NCc1cnn(-c3ccccc3F)c1)C2 (stereo unspecified) | 1.68
c1nc(CCC2CCCCN2)cc(N2CCCC2)n1 (stereo unspecified) | -21.6
O=C(c1ccc(C2CCCN2)s1)N1CC=CC1 (stereo unspecified) | 1.33
CN1CCN(C)C2(CCN(Cc3ccsc3)CC2)C1=O | 0.0221
O=C([C@@H]1C[C@@H]2CCN(Cc3ccoc3)C[C@H]2O1)N1CCCC1 | -101
O=C(COCc1ccccc1)N1CCC(OCc2cccnc2)CC1 | 4.41
COc1cccc(CN(Cc2ncc[nH]2)Cc2ccco2)c1 | -8.01
CC(O)(CCc1ccccc1)CNC(=O)c1cccs1 (stereo unspecified) | -1.44
CC(c1ccccc1F)N1CCN(C(=O)Cc2ccncc2)CC1 (stereo unspecified) | -2.94
COCCN1CC2(CCCN(Cc3cc(=O)c(OC)co3)C2)CCC1=O (stereo unspecified) | -40
O=C(CCn1ccccc1=O)N1CCN(Cc2cccc(Cl)c2)CC1 | -1.97
O=C1COc2ccc(C(=O)NS(=O)(=O)c3ccccc3F)cc2N1 | -0.185
CC(C)c1noc([C@@H]2Cc3[nH]cnc3CN2C(=O)Nc2ccccc2)n1 | 0.0515
CCc1cnc(N)nc1NCCN1CCCCC1 | -17.8
CN(C)c1ccccc1C(=O)N1C[C@@H](CN2CCOCC2)[C@@H](CO)C1 | -4.09
CC1CCC(NS(=O)(=O)CC(=O)Nc2ccc(N3CCCC3)cn2)CC1 (stereo unspecified) | 1.54
c1ccc(-c2cc(CNCCCN3CCCCC3)c3nnnn3c2)cc1 | -30.6
COc1cc(F)c(S(=O)(=O)N2CCN(C)Cc3ccccc32)cc1OC | 3.84
Cc1nn(-c2ccc(C(=O)O)cc2)c2c1C(C(F)(F)F)SCC(=O)N2 (stereo unspecified) | -1.24

SMILES | cytotoxicity at 10 µM [%]
Cn1cc(C2NC3(CCCC3)C(=O)N2CC2CC2)c(=O)n(C)c1=O (stereo unspecified) | 6.93
CCC(=O)NC1CCN(c2cccc(OC(F)(F)F)c2)C1=O (stereo unspecified) | -11.5
Cc1nc(C2CCCN2Cc2ccon2)no1 (stereo unspecified) | -18
CCOC(=O)CN1C[C@@H]2OCCN(c3ncc(F)cn3)[C@@H]2C1 | 20.2
CC(C)(O)CCc1cccc(C(=O)N2CCC[C@H]2CN2CCCC2)c1 | -1.13
Cc1nncn1CCNC(=O)C(C)(C)c1cccc(F)c1 | 5.73
Cc1ccccc1C(CC(=O)NCc1n[nH]c(N)n1)c1ccccc1 (stereo unspecified) | 8.8
CC(CO)(NC(=O)Nc1nnc(C(F)F)s1)C1CC1 (stereo unspecified) | 9.23
Cc1ccc(OCC(O)Cn2ncc3cnn(C)c(=O)c32)cc1 (stereo unspecified) | -3.49
Cc1noc(CN2CCN(C(=O)c3ccccn3)CC2)n1 | 1.35
COC(CNC(=O)c1ccc[nH]1)c1cccc(Cl)c1 (stereo unspecified) | -0.23
CN(C)c1ccc(C(=O)N2CCC(c3n[nH]c(C4CC4)n3)CC2)cc1 | -2.42
COc1ccc(C(C)NCc2cnnn2C)cc1F (stereo unspecified) | -9.72
CCOC(=O)c1sc2ccsc2c1CN | -1.86
COCC(=O)N1Cc2nccn2CC(COc2cccnc2)C1 (stereo unspecified) | 5.41
O=C(O)c1cnc(OCC2CC2)c(Cl)c1 | -5.38
Cc1cnn(CC2CCCCN2C(=O)c2ccc(CN(C)C)cc2)c1 (stereo unspecified) | -11.4
CCc1nccn1C1CCCN(C(=O)c2ccnc(C)n2)C1 (stereo unspecified) | -1.12
O=C1NCCN1C1CCN(Cc2nc(-c3ccccc3)no2)CC1 | 30.3
CC(C)CCC(=O)NCc1ccc(N2CCCCC2)cc1 | 7.89
CC(C)CCCNC(=O)Nc1ccc(C(N)=O)c(Cl)c1 | 4.69
COCCN1CC(c2nc(CSC)no2)CCC1=O (stereo unspecified) | -7.74
CCn1ccc2ccnc(CC3CN(C(=O)c4ccc(F)cc4)C3)c21 | -3.3

SMILES | cytotoxicity at 10 µM [%]
O=C(CCCC1CCCC1)NS(=O)(=O)CC1CC1 | -5.62
Cc1nc(C)n(C2CCCN(C(=O)c3ccc(F)c(F)c3)C2)n1 (stereo unspecified) | -11.9
O=C(Cc1ccccc1)N1CC(=O)N(Cc2ccco2)CC(O)C1 (stereo unspecified) | -4.05
CCN(CC)CCn1ccnc1-c1[nH]cnc1C | -8.88
Cc1cccc(C(=O)N(C)CC(=O)N2CCCC2)c1C | -0.291
CCCNC(=O)C(C)Nc1ccc(COCC)cc1 (stereo unspecified) | 2.37
O=C(Nc1ccncc1)NC1CCN(c2ccccc2OC(F)F)C1 (stereo unspecified) | 15.6
Clc1ccccc1C1(c2ccnc(-c3ncccn3)n2)CCNCC1 | -6.28
Cn1cc(C(=O)N2CCCC(C(=O)CCc3ccccc3)C2)cn1 (stereo unspecified) | -5.16
Cc1ccsc1-c1nnc(SCC(=O)O)n1C(C)c1ccccc1 (stereo unspecified) | -4.65
CC(C)(C)C(NC(=O)CCS(C)(=O)=O)c1ccc(F)cc1F (stereo unspecified) | -0.189
Cc1cs/c(=N\C(=O)Cn2nc(N3CCOCC3)ccc2=O)[nH]1 | -5.07
Cc1cc(C(F)(F)F)c2c(=O)n(Cc3cc(C)on3)n(C)c2n1 | 1.46
CCNC(=O)CCC(=O)NC(C)Cc1ccccc1Br (stereo unspecified) | -4.99
COc1cccc(CCC2CCCN(C(=O)c3ccc(OC)o3)C2)c1 (stereo unspecified) | 9.9
Cc1noc(C(C)N2CCN(CCC(=O)N3CCOCC3)CC2)n1 (stereo unspecified) | -0.0308
COCCN1CCN(Cc2nc(-c3ccoc3)no2)CC1 | 16
CNC(=O)[C@@H]1C[C@@H](N)CN1Cc1ccc2cccc(OC)c2n1 | 0.719
COCC1CC2(CCN(Cc3ccco3)CC2)CN1C(C)C (stereo unspecified) | 0.0448
Cc1nnc(SCc2cc(=O)n3c4c(sc3n2)CCCC4)[nH]1 | -9.67
Cc1nc(N2CCCC2)nc2c1CCN(C(=O)C(C)C)CC2 | 5.02
CC(=O)N1[C@@H](C(=O)NCC2CC2)C[C@@H]2CN(Cc3nccs3)C[C@@H]21 | 1.7
Cc1cc(C(=O)Nc2cccn(Cc3ccccc3)c2=O)no1 | -1.55

SMILES | cytotoxicity at 10 µM [%]
O=C(NC1CC1)c1ccccc1NCc1cn2cccnc2n1 | 5.38
CC(=O)N1CCN(CC2CCOc3ccccc3C2)CC1 (stereo unspecified) | 7.68
CCc1nnc2n1CCN(C(=O)c1ccc3[nH]nnc3c1)C2 | -0.337
Cc1cc(NC(=O)CN2CCOC(CN(C)C)C2)n(C)n1 (stereo unspecified) | 0.894
N#Cc1ccc(OC2CCN(C(=O)c3ccc(Br)o3)CC2)nc1 | 11.2
COC(=O)N1CCC(CNC(=O)C2CC2)CC1 | -2.82
COc1cccc(CCC(=O)N2CCN(Cc3noc(C)n3)CC2)c1 | 3.09
Cc1cnn(CC2CCN(CC(O)COc3ccccc3)CC2)c1 (stereo unspecified) | -1.62
COCCN(c1ccncc1)S(=O)(=O)c1cc(C)c(F)cc1F | -6.54
N#CCCCS(=O)(=O)NC(=O)c1ccccc1F | 0.749
CN(C)S(=O)(=O)N1C[C@H]2CC[C@@H](C1)N(Cc1cccc(C#N)c1)C2 | 3.62
CC(CCc1ccccc1)CC(=O)NC1CCN(CC(N)=O)CC1 (stereo unspecified) | 9.04
CC(C)c1noc(CCC(=O)Nc2cc(F)ccc2F)n1 | -15.4
Cc1cnc(C(=O)N2CCC3(CCCN(c4nncs4)C3)C2)cn1 (stereo unspecified) | -103
Cc1nc([C@H]2C[C@H]3CN(C(=O)c4cc(C)c(C)s4)CC[C@@H]3O2)no1 | 0.732
O=C1NC2(Cc3ccccc31)CN(CC1CCNCC1)C2 | 10.8
Cc1cnc(C(NC(=O)NCc2nc(C3CC3)no2)C2CC2)s1 (stereo unspecified) | 4.34
CN(C)C[C@]12COC[C@H]1CN(Cc1ccc3ccccc3n1)C2 | 6.77
COc1ccc(-c2noc(CNC(C)Cn3cccn3)n2)c(OC)c1 (stereo unspecified) | -0.144
